Source: PubChem
Kir21 block: Kir2.1 (mouse) channel inhibition | B-score at 10 µM | 310,000 tested, 0.85% active | P35561 | HEK293-Kir2.1, FluxOR thallium flux fluorescence; stronger effect = lower value;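 active = fluorescence ratio B-score at or below minus 3 SD of library scores, with starting-brightness B-score within 2 SD, cut at about -4.2 in these data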;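 note: channel flux triggered by added potassium and thallium sulfate stimulus; B-score of peak minus minimum fluorescence over baseline after thallium stimulus; more negative B-score means stronger Kir2.1 block with less thallium influx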
Target sequence (P35561 whole entry, looked up): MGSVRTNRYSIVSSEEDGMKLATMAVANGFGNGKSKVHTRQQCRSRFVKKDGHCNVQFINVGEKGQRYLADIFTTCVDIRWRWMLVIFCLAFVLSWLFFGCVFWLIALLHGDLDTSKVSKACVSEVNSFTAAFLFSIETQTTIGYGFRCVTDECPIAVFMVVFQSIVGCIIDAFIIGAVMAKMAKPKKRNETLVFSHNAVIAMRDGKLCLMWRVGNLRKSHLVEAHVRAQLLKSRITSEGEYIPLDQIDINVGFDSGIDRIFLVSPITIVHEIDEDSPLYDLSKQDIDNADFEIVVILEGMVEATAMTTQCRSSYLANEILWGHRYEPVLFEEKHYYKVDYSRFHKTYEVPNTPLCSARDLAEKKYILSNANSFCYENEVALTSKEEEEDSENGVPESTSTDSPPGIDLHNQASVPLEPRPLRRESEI
KCNQ1 inh: inhibitors of human KCNQ1 potassium channel. P51787. CHO-K1 KCNQ1, FluxOR thallium flux fluorescence; stronger effect = higher value. B-score at 10 µM. 310,000 tested, 1.3% active. AID 2642;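 active = compounds whose thallium flux B-score, printed positive for inhibition, exceeds three library SD while starting fluorescence stays within three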;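 note: channel opened by potassium depolarization with thallium stimulus after 20 min compound exposure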
KCNK3 inh: human KCNK3 channel inhibition, primary screen | CHO-KCNK3 thallium flux, FluxOR fluorescence; stronger effect = lower value | B-score at 10 µM | 340,000 tested, 0.84% active | AID 602410;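 active = B-score under library mean minus 4 SD, starting fluorescence ratio at most library mean plus 5 SD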;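 note: more negative B-score means stronger inhibition of thallium flux through KCNK3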
hERG protect: shields human hERG channel from block by proarrhythmic agents; Q12809; CHO-hERG, FluxOR thallium flux, dofetilide IC70 present; activation (rescue from dofetilide block), less the hit threshold, % at 10 µM; 310,000 tested, 0.51% active; AID 1511;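 active = activation above the mean of controls blocked by dofetilide plus 5 SD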;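 note: thallium influx through hERG after potassium depolarization seen as dye fluorescence rise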
KCNK9 inh: blocks the human KCNK9 two-pore domain potassium channel | HEK293 KCNK9, FluxOR thallium flux fluorescence; stronger effect = lower value | 310,000 tested, 1.2% active | B-score at 10 µM | Q9NPC2;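 active = ratio B-score over 3 SD below the library mean, with starting fluorescence within 5 SD of its mean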;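 note: negative B-score means less thallium flux so channel inhibition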
KCNQ1 pot: potentiates or activates the human KCNQ1 potassium channel; P51787; B-score at 10 µM; 310,000 tested, 0.35% active; CHO-K1 KCNQ1, thallium flux FluxOR fluorescence; stronger effect = higher value;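 active = fluorescence ratio B-score, a plate-corrected score, at least three library SD, with initial intensity B-score within 5 SD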
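Assay system: CHO-K1 cells stably expressing KCNQ1. Medium: assay buffer for compound exposure, DMSO matched across wells. Timing: 37 °C overnight plating, 90-min dark dye load, 20-min compound pretreatment. Signal: kinetic FluxOR fluorescence, 10 s baseline plus 110 s post-stimulus.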
An asterisk follows results filed as active; i = inactive; nt = no result shown. Sampled rows, rich in hits. Any-hit rate of the full collection: about 3.8%.

SMILES	Kir21 block	KCNQ1 inh	KCNK3 inh	hERG protect	KCNK9 inh	KCNQ1 pot
CCOC(=O)n1c(=O)n(Cc2ccc(Cl)c(Cl)c2)c2ccccc21	0.25	i	i	-6.5	-7.37*	i
CCCCCN(C(=O)CCC(=O)OCC(=O)c1ccc(F)c(F)c1)c1c(N)n(CCCC)c(=O)[nH]c1=O	-0.1	i	i	-6.4	i	i
c1ccc(Cc2nc3ccccc3n2Cc2ccccc2)cc1	-7.25*	i	i	-17.1	i	i
O=[N+]([O-])c1cccc(-c2nc(-c3ccccc3)c(-c3cccs3)[nH]2)c1	2.28	i	i	-3.0	i	i
O=C(O)C/C(=C\c1cc(Br)cs1)c1nc2ccccc2o1	0.02	i	i	6.1*	i	i
COc1ccc(C(=O)N/C(=C\c2cccc3ccccc23)C(=O)NCCc2c[nH]c3ccccc23)cc1OC	0.73	i	i	-1.9	i	i
Cc1c(Cc2ccccc2)sc(/N=C/c2c(O)ccc3ccccc23)c1C(N)=O	-1.4	7*	i	-8.8	i	i
CCOP(=O)(OCC)C(Nc1cccc([N+](=O)[O-])c1)c1ccccc1 (centres undefined)	0	i	i	-2.3	i	i
Nc1nc2ccccc2n1CCOc1ccc(Br)cc1	-10.9*	i	i	-18.0	i	i
S=C(Nc1ccccc1)Nc1ccc(Br)cc1	-0.38	6*	i	-11.2	i	i
N#CC(c1ccc(Cl)cc1)c1ccc2c(C(F)(F)F)cc(C(F)(F)F)nc2n1 (centres undefined)	-2.09	i	i	-4.3	i	60*
CC12CCC(C(=O)N(CSC(=S)N/N=C\c3ccccc3)C1=O)C2(C)C (centres undefined)	0.07	i	i	0.8	i	15*
Cc1ccc(S(=O)(=O)Nc2ccc(O)c3ccccc23)c(C)c1	-3.06	i	i	9.0*	i	i
Cc1ccc2nc(CCc3nc4ccc(C)cc4[nH]3)[nH]c2c1	-4.36*	i	i	-7.7	i	i
C=CCN=C(C)C1=C(O)C(C)OC1=O (centres undefined)	-1.89	i	i	-2.3	i	i
CNc1nc(N)c(C(=O)Nc2cc(C)on2)s1	0.24	i	i	-7.9	i	i
CCC(C)(c1ccc(C=O)s1)c1ccc(C=O)s1	-1.69	i	i	6.0*	i	i
O=C(O)c1cccc(-n2sc3ccccc3c2=O)c1	nt	nt	i	nt	nt	nt
COc1ccccc1C(C)NCC(=O)NC(=O)NCc1ccco1 (centres undefined)	0	i	i	-17.8	i	i
Cc1ccc(NC(=O)C(C)OC(=O)/C=C/c2ccccc2)cc1 (centres undefined)	-0.1	i	i	-9.7	i	i
C=CCc1ccc(OCCOCCOc2cccc3cccnc23)c(OC)c1	-4.93*	i	i	-15.4	i	i
CCCCNc1c(-c2cccc(-c3cc(C(C)=O)cs3)c2)nc2ccc(C)cn12	1.55	6*	i	-39.9	i	i
Cc1ccc(C(=O)N/C(=C\c2ccc(-c3ccc(Cl)cc3)o2)C(=O)NCCCN(C)C)cc1	-5.31*	i	i	-22.6	i	i
O=C(CSCc1ccc(Cl)cc1)NN=C1CCCCCC1	-2.94	i	i	0.2	i	i
CCn1c(Cc2ccc(OC)cc2)nc2ccccc21	-1.55	i	i	-10.2	i	i
SMILES	Kir21 block	KCNQ1 inh	KCNK3 inh	hERG protect	KCNK9 inh	KCNQ1 pot
COc1ccc(NC(=O)Cc2coc3cc(C)c(C(C)C)cc23)cc1S(=O)(=O)N1CCOCC1	0.23	i	i	-12.8	i	i
O=c1c2cc(Br)ccc2nc(-c2cccc(C(F)(F)F)c2)n1O	0.13	i	i	72.6*	i	99*
COc1cccc(-n2nc(C(=O)O)c3ccccc3c2=O)c1	-0.5	i	i	6.5*	i	i
COCc1ccc(C(=O)N2CCCC(N(C)Cc3ccccc3)C2)s1 (centres undefined)	-0.32	i	i	-3.8	i	i
CCOC(=O)C1=C(C)N=C2SC(C(=O)OC)=CC(=O)N2C1c1cccc(OC)c1 (centres undefined)	-0.51	i	i	-4.8	i	i
Cc1cc(N)n(-c2ccccn2)n1	-0.89	i	i	-2.0	i	i
O=C(N/N=C/c1ccccn1)c1sc2ccccc2c1Cl	-0.14	i	i	3.8	i	17*
